From ChEMBL document CHEMBL2062498, “3-Arylcoumarin derivatives manifest anti-proliferative activity through Hsp90 inhibition” (ACS Med Chem Lett, 2012)

Assays:
SK-BR-3 = test: Antiproliferative activity against estrogen receptor-negative Her2 overexpressing in human SKBR3 cells; format: functional, cell-based
Summary of the method: (§1)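 IC50 values for growth inhibition are reported as means ± standard deviations from at least two separate experiments, each run in triplicate.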

MCF7 = test: Antiproliferative activity against estrogen receptor-positive in human MCF7 cells; format: functional, cell-based; summary of the method: as §1
[1] = target: Heat shock protein HSP 90-beta (Homo sapiens) (UniProt P08238); test: Inhibition of HSP90 in human MCF7 cells assessed as degradation of Raf1 protein after 24 hrs by Western blot analysis; format: cell-based
Chain of Heat shock protein HSP 90-beta (Homo sapiens) (P08238 whole entry): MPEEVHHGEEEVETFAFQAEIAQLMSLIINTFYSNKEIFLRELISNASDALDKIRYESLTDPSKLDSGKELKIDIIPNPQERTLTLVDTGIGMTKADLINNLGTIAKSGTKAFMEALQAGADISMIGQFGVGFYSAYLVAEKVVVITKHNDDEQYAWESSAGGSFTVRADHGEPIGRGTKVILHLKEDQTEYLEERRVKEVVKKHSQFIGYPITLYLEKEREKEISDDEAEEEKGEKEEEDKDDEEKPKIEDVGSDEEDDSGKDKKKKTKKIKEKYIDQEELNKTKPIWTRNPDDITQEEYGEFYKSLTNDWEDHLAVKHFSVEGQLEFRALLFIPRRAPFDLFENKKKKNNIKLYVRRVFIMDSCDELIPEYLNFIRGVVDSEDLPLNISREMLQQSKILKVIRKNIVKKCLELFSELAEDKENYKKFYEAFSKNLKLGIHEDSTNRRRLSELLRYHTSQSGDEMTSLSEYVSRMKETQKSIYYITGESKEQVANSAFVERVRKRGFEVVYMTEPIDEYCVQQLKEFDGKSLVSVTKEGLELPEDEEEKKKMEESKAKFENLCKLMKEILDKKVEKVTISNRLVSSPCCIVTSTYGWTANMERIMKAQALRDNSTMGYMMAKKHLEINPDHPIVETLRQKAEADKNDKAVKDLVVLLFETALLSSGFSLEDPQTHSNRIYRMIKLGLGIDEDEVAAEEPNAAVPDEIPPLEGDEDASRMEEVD
Summary of the method: (§2)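 MCF-7 breast cancer cells were exposed to a range of test concentrations (μM) for 24 h, then lysed. Lysates were immunoblotted for the Hsp90-dependent clients Raf-1 and Akt, and also for Hsp90 itself. Actin served as the non-Hsp90-dependent reference protein.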

[2] = target: Heat shock protein HSP 90-beta (Homo sapiens) (UniProt P08238); test: Inhibition of HSP90 in human MCF7 cells assessed as degradation of Akt protein after 24 hrs by Western blot analysis; format: cell-based; summary of the method: as §2

Row | SMILES | IC50 (SK-BR-3) | IC50 (MCF7) | inhibition [1] | inhibition [2]
1 | CN1CCC(Oc2ccc3cc(-c4ccccc4-c4ccccc4)c(=O)oc3c2)CC1 | 15.6 µM | 15.6 µM |  | 
2 | Cc1c(OC2CCN(C)CC2)ccc2cc(-c3ccccc3)c(=O)oc12 | 14.3 µM | 7.72 µM |  | 
3 | Cc1c(OC2CCN(C)CC2)ccc2cc(-c3ccc(Cl)cc3)c(=O)oc12 | 4.94 µM | 1.24 µM |  | 
4 | COc1ccc(-c2cc3ccc(OC4CCN(C)CC4)c(C)c3oc2=O)cc1 | 5.52 µM | 1.97 µM |  | 
5 | CN1CCC(Oc2ccc3cc(-c4ccc(-c5ccccc5)cc4)c(=O)oc3c2)CC1 | 3.33 µM | 3.08 µM |  | 
6 | CN1CCC(Oc2ccc3cc(-c4ccc(OC(F)(F)F)cc4)c(=O)oc3c2)CC1 | 5.78 µM | 4.12 µM |  | 
7 | CN1CCC(Oc2ccc3cc(-c4ccc(C(C)(C)C)cc4)c(=O)oc3c2)CC1 | 4.42 µM | 2.36 µM |  | 
8 | CN1CCC(Oc2ccc3cc(-c4ccc(Oc5ccccc5)cc4)c(=O)oc3c2)CC1 | 4.43 µM | 1.45 µM |  | 
9 | CN1CCC(Oc2ccc3cc(-c4ccc5c(c4)OCO5)c(=O)oc3c2)CC1 | 14.8 µM | 8.79 µM |  | 
10 | Cc1c(OC2CCN(C)CC2)ccc2cc(-c3ccc(OC(F)(F)F)cc3)c(=O)oc12 | 4.51 µM | 1.65 µM |  | 
11 | COc1ccc(-c2cc3ccc(OC4CCN(C)CC4)cc3oc2=O)cc1 | 29.9 µM | 16.9 µM |  | 
12 | Cc1c(OC2CCN(C)CC2)ccc2cc(-c3ccc4c(c3)OCO4)c(=O)oc12 | 5.21 µM | 3.71 µM |  | 
13 | CN1CCC(Oc2ccc3cc(-c4cc5ccccc5s4)c(=O)oc3c2)CC1 | 0.98 µM | 0.81 µM | Dose-dependent effect | Dose-dependent effect
14 | Cc1c(OC2CCN(C)CC2)ccc2cc(-c3ccc(F)cc3)c(=O)oc12 | 7.38 µM | 3.83 µM |  | 
15 | CN1CCC(Oc2ccc3cc(-c4cc5ccccc5o4)c(=O)oc3c2)CC1 | 5.84 µM | 4.93 µM |  | 

The next lines start with the values.

Row | IC50 (SK-BR-3) | IC50 (MCF7) | inhibition [1] | inhibition [2] | SMILES
16 | 10.6 µM | 8.42 µM |  |  | CN1CCC(Oc2ccc3cc(-c4cccc(C#N)c4)c(=O)oc3c2)CC1
17 | 9.21 µM | 4.64 µM |  |  | CN1CCC(Oc2ccc3cc(-c4cccc(C(F)(F)F)c4)c(=O)oc3c2)CC1
18 | 43.9 µM | 10.5 µM |  |  | CN1CCC(Oc2ccc3cc(-c4ccc(F)cc4)c(=O)oc3c2)CC1
19 | 11.2 µM | 8.6 µM |  |  | Cc1ccc(-c2cc3ccc(OC4CCN(C)CC4)cc3oc2=O)cc1
20 | 38.4 µM | 29 µM |  |  | CN1CCC(Oc2ccc3cc(-c4ccccc4)c(=O)oc3c2)CC1
21 | 9.46 µM | 5.79 µM |  |  | CN1CCC(Oc2ccc3cc(-c4cccc(Cl)c4)c(=O)oc3c2)CC1
22 | 24.9 µM | 7.67 µM |  |  | CN1CCC(Oc2ccc3cc(-c4cccc(F)c4)c(=O)oc3c2)CC1
23 | 25.4 µM | 10.6 µM |  |  | CN1CCC(Oc2ccc3cc(-c4ccccc4Cl)c(=O)oc3c2)CC1
24 | 8.24 µM | 3.89 µM |  |  | CN1CCC(Oc2ccc3cc(-c4ccc(Cl)cc4)c(=O)oc3c2)CC1
